Experimental data published in ChEMBL document CHEMBL4257465, “Strigolactones: a plant phytohormone as novel anti-inflammatory agents” (Medchemcomm, 2018).
Calls of active or inactive are those of the source. The calls are words filed in the database; no cut-off is given here.

How the values were obtained:
RAW264.7 [1] = assay: Antiinflammatory activity in LPS-induced mouse RAW264.7 cells assessed as TNFalpha levels at 5 uM pretreated for 2 hrs followed by LPS stimulation and measured after 24 hrs by ELISA (reference value: 9653.7 +/- 377.3 pg/ml); format: functional
Procedure, shortened: (§1)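 RAW264.7 murine macrophages (DMEM, 10% serum, 37 °C, 5% CO2) seeded at 5 × 10^5 cells per well, pretreated 2 h with compound at 10, 5, 2.5 or 1.25 μM (DMSO 0.1% v/v), then LPS (E. coli 0127:B8) 100 ng mL−1 added. Supernatant TNF-α or IL-6 read by mouse ELISA kit after 6, 12 and 24 h. Mean ± SD, n = 3, three independent experiments.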

RAW264.7 [2] = assay: Antiinflammatory activity in LPS-induced mouse RAW264.7 cells assessed as TNFalpha levels at 2.5 uM pretreated for 2 hrs followed by LPS stimulation and measured after 12 hrs by ELISA (reference value: 5313.7 +/- 420.9 pg/ml); format: functional
RAW264.7 [3] = assay: Antiinflammatory activity in LPS-induced mouse RAW264.7 cells assessed as TNFalpha levels at 5 uM pretreated for 2 hrs followed by LPS stimulation and measured after 6 hrs by ELISA (reference value: 4377.1 +/- 318.6 pg/ml); format: functional; procedure, shortened: as §1
RAW264.7 [4] = assay: Antiinflammatory activity in LPS-induced mouse RAW264.7 cells assessed as IL-6 levels at 2.5 uM pretreated for 2 hrs followed by LPS stimulation and measured after 24 hrs by ELISA (reference value: 1966.6 +/- 102.3 pg/ml); format: functional; procedure, shortened: as §1
RAW264.7 [5] = assay: Antiinflammatory activity in LPS-induced mouse RAW264.7 cells assessed as TNFalpha levels at 10 uM pretreated for 2 hrs followed by LPS stimulation and measured after 12 hrs by ELISA (reference value: 5313.7 +/- 420.9 pg/ml); format: functional; procedure, shortened: as §1
RAW264.7 [6] = assay: Antiinflammatory activity in mouse RAW264.7 cells assessed as inhibition of LPS-induced NO production pretreated for 2 hrs followed by LPS stimulation measured after 24 hrs by Griess assay; format: functional, cell-based
Procedure, shortened: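 RAW264.7 murine macrophages (DMEM, 10% serum, 37 °C, 5% CO2) seeded at 5 × 10^4 cells/well and cultured 18 h. Compounds tested at 1–100 μM (DMSO 0.1% v/v), with LPS (E. coli 0127:B8) at 100 ng mL−1. Supernatant nitrite read with Griess reagent (10 min, room temperature, OD540).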

RAW264.7 [7] = assay: Antiinflammatory activity in LPS-induced mouse RAW264.7 cells assessed as IL-6 levels at 5 uM pretreated for 2 hrs followed by LPS stimulation and measured after 12 hrs by ELISA (reference value: 1394 +/- 62.6 pg/ml); format: functional; procedure, shortened: as §1
[8] = target: Mitogen-activated protein kinase 1 and 3 (ERK2 and ERK1) (Mus musculus) (UniProt P63085+Q63844); assay: Inhibition of LPS-induced ERK1/2 phosphorylation in mouse RAW264.7 cells after 4 hrs by Western blot analysis; format: cell-based
Mitogen-activated protein kinase 1 and 3 (ERK2 and ERK1) (Mus musculus), sequence (P63085 whole entry, looked up): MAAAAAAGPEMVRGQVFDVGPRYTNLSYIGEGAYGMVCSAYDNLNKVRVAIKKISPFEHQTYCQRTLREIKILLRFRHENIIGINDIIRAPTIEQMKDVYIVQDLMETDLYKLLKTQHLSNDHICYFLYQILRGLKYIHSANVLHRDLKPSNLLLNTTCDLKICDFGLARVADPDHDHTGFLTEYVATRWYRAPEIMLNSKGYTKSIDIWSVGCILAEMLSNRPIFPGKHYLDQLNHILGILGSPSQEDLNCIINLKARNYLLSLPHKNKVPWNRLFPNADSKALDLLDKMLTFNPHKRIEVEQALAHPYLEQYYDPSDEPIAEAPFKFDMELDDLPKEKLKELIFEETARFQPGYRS
Mitogen-activated protein kinase 1 and 3 (ERK2 and ERK1) (Mus musculus), sequence (Q63844 whole entry, looked up): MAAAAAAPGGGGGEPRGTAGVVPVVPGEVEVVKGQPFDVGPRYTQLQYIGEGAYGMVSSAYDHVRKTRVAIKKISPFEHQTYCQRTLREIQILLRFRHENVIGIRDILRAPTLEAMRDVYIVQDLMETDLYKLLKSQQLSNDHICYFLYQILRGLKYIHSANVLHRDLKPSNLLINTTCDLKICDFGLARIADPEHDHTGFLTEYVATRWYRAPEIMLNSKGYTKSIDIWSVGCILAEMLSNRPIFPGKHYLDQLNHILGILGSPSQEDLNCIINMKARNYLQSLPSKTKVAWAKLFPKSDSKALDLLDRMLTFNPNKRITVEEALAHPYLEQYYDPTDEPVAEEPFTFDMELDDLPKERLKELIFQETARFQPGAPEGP
Procedure, shortened: (§2)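 RAW264.7 cells at 2 × 10^6 per well given fresh medium with compound (10, 5, 2.5, 1.25 μM) plus LPS 500 ng mL−1 for 4 h. Lysed in IP buffer with 1 mM PMSF, protein by BCA. Run on 12.5% SDS-PAGE and blotted. Phospho and total ERK1/2 (Thr202/Tyr204), p38 (Thr180/Tyr182), IκBα (Ser32/36) and NF-κB p65 detected by ECL. Mean ± SD, n = 3.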

RAW264.7 [9] = assay: Antiinflammatory activity in LPS-induced mouse RAW264.7 cells assessed as IL-6 levels at 5 uM pretreated for 2 hrs followed by LPS stimulation and measured after 24 hrs by ELISA (reference value: 1966.6 +/- 102.3 pg/ml); format: functional; procedure, shortened: as §1
Danio rerio = assay: In-vivo antiinflammatory activity in 4 days post fertilized zebrafish larvae harboring coronilla-eGFP/Lyc-dsRed assessed as reduction in neutrophil recruitment to wounded tail at 5 to 20 uM measured after 3 to 6 hrs by fluorescence microscopic analysis; format: functional, organism-based
Procedure, shortened: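 Double transgenic neutrophil/macrophage reporter larvae (Coronilla-eGFP/Lyc-dsRed), 4 dpf, tail-cut. […] Neutrophils and macrophages gathering at the wound imaged by fluorescence microscopy at 3 and 6 h. 6–8 larvae per group. Uncut larvae serve as blank, untreated cut larvae as control.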

[10] = target: T1, NF-kappa-B inhibitor alpha (Mus musculus) (UniProt Q9Z1E3); assay: Inhibition of LPS-induced IkappaBalpha phosphorylation in mouse RAW264.7 cells after 4 hrs by Western blot analysis; format: cell-based; procedure, shortened: as §2
T1 sequence (whole entry): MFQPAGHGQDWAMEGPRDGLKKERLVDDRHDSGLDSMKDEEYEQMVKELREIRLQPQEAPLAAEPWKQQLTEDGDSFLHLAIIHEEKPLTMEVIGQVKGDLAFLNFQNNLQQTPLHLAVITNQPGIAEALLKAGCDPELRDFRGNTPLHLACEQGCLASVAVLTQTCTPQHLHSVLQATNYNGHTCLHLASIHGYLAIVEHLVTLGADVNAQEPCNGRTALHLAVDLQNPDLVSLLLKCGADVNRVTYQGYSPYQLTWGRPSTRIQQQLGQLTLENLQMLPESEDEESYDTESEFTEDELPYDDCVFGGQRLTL

RAW264.7 [11] = assay: Antiinflammatory activity in LPS-induced mouse RAW264.7 cells assessed as TNFalpha levels at 10 uM pretreated for 2 hrs followed by LPS stimulation and measured after 6 hrs by ELISA (reference value: 4377.1 +/- 318.6 pg/ml); format: functional; procedure, shortened: as §1
RAW264.7 [12] = assay: Antiinflammatory activity in LPS-induced mouse RAW264.7 cells assessed as IL-6 levels at 2.5 uM pretreated for 2 hrs followed by LPS stimulation and measured after 12 hrs by ELISA (reference value: 1394 +/- 62.6 pg/ml); format: functional; procedure, shortened: as §1
RAW264.7 [13] = assay: Antiinflammatory activity in LPS-induced mouse RAW264.7 cells assessed as IL-6 levels at 10 uM pretreated for 2 hrs followed by LPS stimulation and measured after 24 hrs by ELISA (reference value: 1966.6 +/- 102.3 pg/ml); format: functional; procedure, shortened: as §1
RAW264.7 [14] = assay: Antiinflammatory activity in LPS-induced mouse RAW264.7 cells assessed as TNFalpha levels at 1.25 uM pretreated for 2 hrs followed by LPS stimulation and measured after 12 hrs by ELISA (reference value: 5313.7 +/- 420.9 pg/ml); format: functional
RAW264.7 [15] = assay: Antiinflammatory activity in LPS-induced mouse RAW264.7 cells assessed as TNFalpha levels at 10 uM pretreated for 2 hrs followed by LPS stimulation and measured after 24 hrs by ELISA (reference value: 9653.7 +/- 377.3 pg/ml); format: functional; procedure, shortened: as §1
RAW264.7 [16] = assay: Antiinflammatory activity in LPS-induced mouse RAW264.7 cells assessed as IL-6 levels at 2.5 uM pretreated for 2 hrs followed by LPS stimulation and measured after 6 hrs by ELISA (reference value: 472.3 +/- 25.8 pg/ml); format: functional; procedure, shortened: as §1
RAW264.7 [17] = assay: Antiinflammatory activity in LPS-induced mouse RAW264.7 cells assessed as TNFalpha levels at 2.5 uM pretreated for 2 hrs followed by LPS stimulation and measured after 6 hrs by ELISA (reference value: 4377.1 +/- 318.6 pg/ml); format: functional; procedure, shortened: as §1

Row | SMILES | Activity (RAW264.7 [1]) [pg/mL] | Activity (RAW264.7 [2]) [pg/mL] | Activity (RAW264.7 [3]) [pg/mL] | Activity (RAW264.7 [4]) [pg/mL] | Activity (RAW264.7 [5]) [pg/mL] | IC50 (RAW264.7 [6]) [µM] | Activity (RAW264.7 [7]) [pg/mL] | inhibition [8] | Activity (RAW264.7 [9]) [pg/mL] | Activity (Danio rerio) | inhibition [10] | Activity (RAW264.7 [11]) [pg/mL] | Activity (RAW264.7 [12]) [pg/mL] | Activity (RAW264.7 [13]) [pg/mL] | Activity (RAW264.7 [14]) [pg/mL] | Activity (RAW264.7 [15]) [pg/mL] | Activity (RAW264.7 [16]) [pg/mL] | Activity (RAW264.7 [17]) [pg/mL]
1 | CC1=C[C@H](O/C=C2/C(=O)O[C@@H]3c4ccccc4C[C@H]23)OC1=O | 9085.5 | 5186.9 | 4140.7 | 1729.3 | 4685.5 | 3.14 | 1090.7 | Dose-dependent effect | 1499.2 | Active | Dose-dependent effect | 3862.3 | 1267.7 | 1002.2 | 5303.7 | 8660.7 | 433.6 | 4276.9
2 | CC1=C[C@@H](O/C=C2/C(=O)O[C@H]3c4ccccc4C[C@@H]23)OC1=O | 9318.5 | 5212.4 | 4209.3 | 1787.6 | 4721.3 | 3.51 | 1177 | Dose-dependent effect | 1561.1 | Active | Dose-dependent effect | 3927.4 | 1296 | 1061.3 | 5319.6 | 8796.7 | 447.9 | 4307.9
